From ChEMBL document CHEMBL4732041, “Sulfonium-based liposome-encapsulated antibiotics deliver a synergistic antibacterial activity” (RSC Med Chem, 2021)
Where “and” joins values, the source holds several entries; their conditions need not be identical. Equal entries are not always repeated. Calls of active or inactive are those of the source. No cut-off for these calls is given here.

Key:
Escherichia coli [1] = experiment: Bactericidal activity against Escherichia coli MTCC 1687 incubated for 24 hrs by micro broth dilution method; type: functional
Pseudomonas aeruginosa [2] = experiment: Antibacterial activity against Pseudomonas aeruginosa MTCC 2488 incubated for 14 to 16 hrs by micro broth dilution method; type: functional; details: time 14-16 hrs
Procedure, shortened: (§1)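 Broth microdilution. E. coli and P. aeruginosa grown in LB, S. aureus in BHI, to mid-log phase at 37 °C with shaking. Cells washed and resuspended in PBS, then exposed to graded compound concentrations at 10^6 CFU/mL at 37 °C for 14–16 h. OD600 read. MIC is the lowest concentration with no visible growth or OD close to the bacteria-free control. Repeated thrice at the MIC.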

Escherichia coli [3] = experiment: Antibacterial activity against Escherichia coli MTCC 1687 incubated for 14 to 16 hrs by micro broth dilution method; type: functional; details: time 14-16 hrs; procedure, shortened: as §1
Staphylococcus aureus [4] = experiment: Antibacterial activity against methicillin resistant Staphylococcus aureus incubated for 14 to 16 hrs by micro broth dilution method; type: functional; details: time 14-16 hrs
Procedure, shortened: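 MRSA grown in BHI broth at 37 °C with shaking to mid-log phase, harvested, PBS-washed and resuspended in PBS; 10^6 CFU mL−1 incubated with serially varied compound concentrations at 37 °C for 14–16 h; OD600 read. MIC is the lowest concentration with no visible growth or OD near the bacteria-free control; repeated thrice.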

Staphylococcus aureus [5] = experiment: Bactericidal activity against Staphylococcus aureus assessed as membrane damage incubated for 5 hrs by cFDA-SE dye based fluorescence microscopic analysis; type: functional, organism-based
Procedure, shortened: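 S. aureus cultured and harvested, then exposed to compound (buffer-only control) for 5 h. Cells washed and diluted to 10^6 CFU/mL, stained separately with 30 μM PI or 10 μM cFDA-SE for 30 min, and viewed by fluorescence microscopy.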

Staphylococcus aureus [6] = experiment: Bactericidal activity against Staphylococcus aureus MTCC 96 assessed as fragmented cell morphology incubated for 5 hrs by FESEM analysis; type: functional, organism-based
Procedure, shortened: (§2)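 S. aureus MTCC 96 and E. coli MTCC 1687 harvested by centrifugation (5000 rpm, 5 min) and washed. Exposed to compound for 5 h alongside untreated control. Cells washed with water, drop-cast on foil, air-dried, mounted on carbon tape, gold double-coated, and imaged by FESEM.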

Escherichia coli [7] = experiment: Bactericidal activity against Escherichia coli MTCC 1687 assessed as fragmented cell morphology incubated for 5 hrs by FESEM analysis; type: functional, organism-based; procedure, shortened: as §2
Staphylococcus aureus [8] = experiment: Antibacterial activity against Staphylococcus aureus MTCC 96 incubated for 14 to 16 hrs by micro broth dilution method; type: functional; details: time 14-16 hrs; procedure, shortened: as §1
Cell membrane [9] = experiment: Disruption of bacterial cell membrane in Staphylococcus aureus MTCC 96 assessed as increase in PI uptake by measuring increase in fluorescence intensity by PI dye based spectrofluorometric analysis; type: subcellular; details: time 1-3 hrs, TDE = time-dependent effect
Procedure, shortened: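 S. aureus MTCC 96 grown overnight and diluted in medium to 10^6 CFU/mL. Compound added, then incubated at 37 °C, 180 rpm. Samples taken at 1, 2 and 3 h, washed in PBS, stained with 30 μM PI for 30 min, washed again. Fluorescence read at excitation 535 nm, emission 617 nm.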

[10] = Hemolytic activity against human erythrocytes incubated for 1 hr by UV-vis spectroscopic method; type: ADME, cell-based, Erythrocyte
Procedure, shortened: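 Erythrocytes from fresh human blood spun at 1500 rpm for 10 min, PBS-washed, made to 5% haematocrit. Serial compound dilutions incubated with the cells for 1 h at 37 °C. Buffer served as negative control and 0.5% Triton X-100 as positive control. After centrifugation, supernatant absorbance read at 410 nm and % haemolysis computed against both controls.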

Staphylococcus aureus [11] = experiment: Bactericidal activity against methicillin resistant Staphylococcus aureus […] by micro broth dilution method; type: functional
[12] = Aggregation property of compound assessed as spherical aggregates size by dynamic light scattering analysis; type: physicochemical
Procedure, shortened: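 Chloroform stock dried to a film by rotary evaporation, hydrated overnight at 50 °C in PBS (137 mM NaCl, 2.7 mM KCl, 8 mM Na2HPO4, 2 mM KH2PO4, pH 7.4), then vortexed and intermittently sonicated to unilamellar vesicles. Hydrodynamic diameter and zeta potential measured by DLS at 25 °C in buffers of different pH.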

[13] = Drug release in PBS at pH 7.4 assessed as amoxicillin release incubated for 60 hours by fluorometric method; details: buffer, pH 7.4, 60 h
Pseudomonas aeruginosa [14] = experiment: Bactericidal activity against Pseudomonas aeruginosa MTCC 2488 incubated for 24 hrs by micro broth dilution method; type: functional
[15] = Therapeutic index, ratio of IC50 for human HaCaT to MIC for Escherichia coli; type: toxicity; details: HaCaT cells, read-out: TI
HaCaT [16] = experiment: Cytotoxicity against human HaCaT cells after 24 hrs by MTT assay; type: cell-based
Staphylococcus aureus [17] = experiment: Bactericidal activity against Staphylococcus aureus MTCC 96 […] by micro broth dilution method; type: functional
Cell membrane [18] = experiment: Induction of membrane depolarization in Staphylococcus aureus MTCC 96 assessed as increase in fluorescence intensity at 0 to 4 uM by DiSC3-5 dye based fluorescence assay; type: subcellular; details: dose 0-4 µM
Procedure, shortened: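 Mid-log S. aureus MTCC 96 resuspended in 10 mM HEPES with 50 mM glucose and loaded with 0.4 μM (final) DiSC3(5) for 1 h. KCl added to 100 mM, 10 min wait, then compound at 0, 2 or 4 μM or 30 μM valinomycin as positive control. Fluorescence recorded at excitation 620 nm, emission 650 nm.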

[19] = Drug release in PBS at pH 7.4 assessed as tetracyclin release incubated for 60 hours by fluorometric method; details: buffer, pH 7.4, 60 h
[20] = Therapeutic index, ratio of IC50 for human HaCaT to MIC for Staphylococcus aureus; type: toxicity; details: HaCaT cells
[21] = Aggregation property of the compound in aqueous medium assessed as formation of spherical aggregates by FE-TEM analysis; type: physicochemical; details: buffer
Procedure, shortened: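 Lipid aggregates prepared in PBS pH 7.4 by film hydration, not extruded, then diluted to half concentration. Applied to carbon-coated copper grid for 1 min, uranyl acetate stain, excess wicked off. Grid dried overnight at 30 °C and imaged by TEM at 200 kV.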

Staphylococcus aureus [22] = experiment: Antibiofilm activity against Staphylococcus aureus MTCC 96 assessed as inhibition of biofilm formation incubated for overnight by crystal violet staining assay; type: functional, organism-based; details: dose 6.25-100 µM
Procedure, shortened: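 S. aureus MTCC 96 grown and exposed to compound as in the MIC assay, then incubated overnight. Planktonic cells removed, wells rinsed with PBS and air-dried. Stained with 1% (v/v) crystal violet for 20 min, dried, dye taken up in 95% ethanol, and absorbance read at 590 nm.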

Pseudomonas aeruginosa [23] = experiment: Antibacterial activity against Pseudomonas aeruginosa after 24 hrs by microdilution method; type: functional
HaCaT [24] = experiment: Cytotoxicity against human HaCaT cells up to 100 uM after 24 hrs by MTT assay; type: cell-based

MIC (Pseudomonas aeruginosa [23])	Compound	MBC (Escherichia coli [1])	MIC (Pseudomonas aeruginosa [2])	MIC (Escherichia coli [3])	MIC (Staphylococcus aureus [4])	MIC (Staphylococcus aureus [8])	HC50 at 1 h [10]	MBC (Staphylococcus aureus [11])	MBC (Pseudomonas aeruginosa [14])	MBC (Staphylococcus aureus [17])	further results
6.25 µM and 3.9 µg/mL	CCCCCCCCN=c1ccn(CCCCCCCCCCn2ccc(=NCCCCCCCC)cc2)cc1.Cl.Cl [OCTENIDINE HYDROCHLORIDE]										
32 µg/mL	CCCCCCCCCCCCC[N+](C)(C)Cc1ccccc1.[Cl-] [BENZALKONIUM CHLORIDE]										
15.6 µg/mL and 30.9 µM	N=C(NCCCCCCNC(=N)NC(=N)Nc1ccc(Cl)cc1)NC(=N)Nc1ccc(Cl)cc1.O=C(O)[C@H](O)[C@@H](O)[C@H](O)[C@H](O)CO										

The remaining lines, values behind:

Compound	MIC (Pseudomonas aeruginosa [23])	MBC (Escherichia coli [1])	MIC (Pseudomonas aeruginosa [2])	MIC (Escherichia coli [3])	MIC (Staphylococcus aureus [4])	MIC (Staphylococcus aureus [8])	HC50 at 1 h [10]	MBC (Staphylococcus aureus [11])	MBC (Pseudomonas aeruginosa [14])	MBC (Staphylococcus aureus [17])	further results
CCCCCCCCCCCC[S+](C)Cc1cc(C[n+]2ccccc2)cc(C[S+](C)CCCCCCCCCCCC)c1.F[B-](F)(F)F.F[B-](F)(F)F.F[B-](F)(F)F (stereo unspecified)		10 µM	12 µM	7.5 µM	6.3 µM	6.3 µM	29 µM	12.5 µM	24 µM	12.5 µM	Activity (Staphylococcus aureus [5]): Active; Activity (Staphylococcus aureus [6]): Active; Activity (Escherichia coli [7]): Active; Activity (Cell membrane [9]): Tde; Activity [12]: 270 nm; Activity [13]: 60%; selectivity ratio [15]: 3.6; IC50 (HaCaT [16]): 27 µM; Activity (Cell membrane [18]): Active; Activity [19]: 40%; selectivity ratio [20]: 4.3; Activity [21]: Active; Activity (Staphylococcus aureus [22]): Dose-dependent effect
CCCCCCCCCCCC[S+](C)Cc1cc(Cn2cc(CS(=O)(=O)O)nn2)cc(C[S+](C)CCCCCCCCCCCC)c1.F[B-](F)(F)F.F[B-](F)(F)F (stereo unspecified)		20 µM	25 µM	12 µM	25 µM	10 µM	35 µM	> 100 µM	50 µM	12.5 µM	Activity (HaCaT [24]): Non-Toxic
Oc1cc(Cl)ccc1Oc1ccc(Cl)cc1Cl [TRICLOSAN]	> 512 µg/mL										
